Data reported in ChEMBL document CHEMBL1921718, “Structure-activity relationships in toll-like receptor 2-agonists leading to simplified monoacyl lipopeptides” (J Med Chem, 2011).
The source made the active and inactive calls. The calls are words filed in the database; no cut-off is given here.

Legend:
[1] = molecular target: Toll-like receptor 2 (Homo sapiens, UniProt O60603); experiment: Agonist activity at human TLR2 expressed in HEK293 cells assessed as NF-kappaB induction measured soluble alkaline phosphatase after 12 hrs by spectrophotometric analysis; format: functional, cell-based
Sequence of Toll-like receptor 2 (O60603 whole entry): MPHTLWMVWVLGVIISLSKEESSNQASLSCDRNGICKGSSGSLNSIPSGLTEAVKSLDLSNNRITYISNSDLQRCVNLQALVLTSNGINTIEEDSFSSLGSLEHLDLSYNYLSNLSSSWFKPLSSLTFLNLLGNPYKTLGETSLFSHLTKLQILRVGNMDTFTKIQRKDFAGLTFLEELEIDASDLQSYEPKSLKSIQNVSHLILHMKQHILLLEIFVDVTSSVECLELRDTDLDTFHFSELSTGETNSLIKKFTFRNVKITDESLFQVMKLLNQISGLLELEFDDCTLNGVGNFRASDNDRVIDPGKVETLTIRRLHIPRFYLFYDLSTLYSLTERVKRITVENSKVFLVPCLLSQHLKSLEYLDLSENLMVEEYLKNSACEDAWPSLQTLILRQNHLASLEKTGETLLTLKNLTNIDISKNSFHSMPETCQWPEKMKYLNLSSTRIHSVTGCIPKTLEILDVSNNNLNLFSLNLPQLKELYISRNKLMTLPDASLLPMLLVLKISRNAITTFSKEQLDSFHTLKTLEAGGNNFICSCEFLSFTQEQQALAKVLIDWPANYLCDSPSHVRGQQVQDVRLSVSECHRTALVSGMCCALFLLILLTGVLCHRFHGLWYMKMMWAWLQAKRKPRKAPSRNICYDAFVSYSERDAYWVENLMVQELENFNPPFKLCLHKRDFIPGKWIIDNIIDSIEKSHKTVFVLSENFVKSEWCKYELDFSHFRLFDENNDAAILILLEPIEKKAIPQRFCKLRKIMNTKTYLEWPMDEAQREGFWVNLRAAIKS
Method in brief: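 HEK-Blue cells (HEK293 stably transfected with human TLR2 and NF-κB-driven secreted alkaline phosphatase) kept in selection medium with zeocin and normocin; seeded ~10^5 cells/mL, grown to confluency, then stimulated 12 h with serially diluted compounds. Supernatant sAP read spectrophotometrically at 620 nm using an alkaline phosphatase-specific chromogen in the detection medium.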

[2] = Upregulation of p38 MAPK expression in […] […] by flow cytometric analysis; format: functional, cell-based; settings: Homo sapiens
Method in brief: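 Heparinized fresh human whole blood exposed to graded compound concentrations in saline for 15 min at 37 °C. Red cells lysed and leukocytes fixed in one step, then permeabilized in ice-cold methanol 30 min. Stained with PE anti-phospho-p38MAPK (pT180/pY182, α/β/γ/δ isoforms). Single-colour PE flow cytometry on 20,000 gated events.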

[3] = Upregulation of CD11b expression in human […] by flow cytometric analysis; format: functional, cell-based
Method in brief: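 Fresh heparinized or anticoagulated human whole blood from healthy adults, incubated with graded compound dilutions 1 h at 37 °C, with saline negative controls. Kept on ice 15 min, then stained with anti-CD11b on ice 30 min so only surface CD11b was labelled. Red cells lysed and leukocytes fixed in one step; PE single-colour flow cytometry on 20,000 gated events.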

[4] = Aqueous solubility of the compound; format: physicochemical; settings: buffer

`CCCCCCCCCCCCCCCC(=O)O[C@H](CO)CSC[C@H](N)C(=O)N[C@@H](CO)C(=O)O` showed an EC50 [1] of 1.86 nM.
Work on `CCCCCCCCCCCCCCCC(=O)OCCCSC[C@H](N)C(=O)N[C@@H](CO)C(=O)OC` yielded an EC50 [1] greater than 1000 nM.
Molecule `CCCCCCCCCCCCCCCC(=O)OC[C@H](CSCCC(=O)N[C@@H](CO)C(=O)OC)OC(=O)CCCCCCCCCCCCCCC` has an EC50 [1] greater than 1000 nM.
`CCCCCCCCCCCCCCCC(=O)OC[C@H](CSC[C@H](N)C(=O)NCC(=O)OC(C)C)OC(=O)CCCCCCCCCCCCCCC` showed an EC50 [1] of 0.45 nM.
`CCCCCCCCCCCCCCCC(=O)OC[C@H](CSC[C@H](NC(=O)CC[C@H](N)C(=O)O)C(=O)NCC(=O)OC(C)C)OC(=O)CCCCCCCCCCCCCCC` showed an EC50 [1] greater than 1000 nM.
`CCOCCOCCOCCCNCC(=O)OC[C@H](CSC[C@H](N)C(=O)N[C@@H](CO)C(=O)O)OC(=O)CNCCCOCCOCCOCC` showed an EC50 [1] greater than 1000 nM.
With `CCCCCCCCCCCCCCCCOC(=O)CSC[C@H](N)C(=O)N[C@@H](CO)C(=O)OC` the EC50 [1] was greater than 1000 nM.
Molecule `CCCCCCCCCCCCCCCC(=O)OC[C@H](CSCC[C@H](N)C(=O)N[C@@H](CO)C(=O)O)OC(=O)CCCCCCCCCCCCCCC` has an EC50 [1] greater than 1000 nM.
In the case of `CC/C=C\C/C=C\C/C=C\CCCCCCCC(=O)OC[C@H](CSC[C@H](N)C(=O)NCC(=O)OC(C)C)OC(=O)CCCCCCC/C=C\C/C=C\C/C=C\CC`, the EC50 [1] is reported as 0.87 nM.
In the case of `CCCCCCCCCCCCCCCCOC(=O)CCSC[C@H](N)C(=O)N[C@@H](CO)C(=O)OC`, the EC50 [1] is reported as greater than 1000 nM.
For `CCCCCCCCCCCCCCCC(=O)OC[C@H](C[Se]C[C@H](N)C(=O)N[C@@H](CO)C(=O)OC)OC(=O)CCCCCCCCCCCCCCC`, the EC50 [1] was 0.26 nM.
In the case of `CCCCCCCCCCCCCCCC(=O)OCCSC[C@H](N)C(=O)N[C@@H](CO)C(=O)OC`, the Activity [2] is reported as “Active”, the EC50 [1] is reported as 4.44 nM and the Activity [3] is reported as “Active”.
In the case of `CCCCC/C=C\C/C=C\CCCCCCCC(=O)OC[C@H](CSC[C@H](N)C(=O)NCC(=O)OC(C)C)OC(=O)CCCCCCC/C=C\C/C=C\CCCCC`, the EC50 [1] is reported as 1 nM.
For `CCCCCCCCCCCCCCCC(=O)O[C@H](COC(=O)CNCCCOCCOCCOCC)CSC[C@H](N)C(=O)N[C@@H](CO)C(=O)O`, the solubility [4] was “soluble” and the EC50 [1] was 2.11 nM.
In the case of `CCCCCCCCCCCCCCCC(=O)O[C@H](COC(=O)CNCCCNCCCCNCCCN)CSC[C@H](N)C(=O)N[C@@H](CO)C(=O)O`, the solubility [4] is reported as “soluble” and the EC50 [1] is reported as 3.23 nM.
In the case of `CCCCCCCCCCCCCC(=O)OC[C@H](CSC[C@H](N)C(=O)N[C@@H](CO)C(=O)O)OC(=O)CCCCCCCCCCCCC`, the EC50 [1] is reported as 0.56 nM.
In the case of `CCCCCCCCCCCCCCCC(=O)OC[C@@H](O)CSC[C@H](N)C(=O)N[C@@H](CO)C(=O)O`, the EC50 [1] is reported as 1.95 nM.
For `CCCCCCCCCCCCCCCC(=O)O[C@H](COC(=O)CNCCCOCCOCCOCCCN)CSC[C@H](N)C(=O)N[C@@H](CO)C(=O)O`, the solubility [4] was “soluble” and the EC50 [1] was 1.55 nM.
Work on `CCCCCCCCCCCC(=O)OC[C@H](CSC[C@H](N)C(=O)N[C@@H](CO)C(=O)O)OC(=O)CCCCCCCCCCC` yielded an EC50 [1] of 6.48 nM.
Molecule `CCCCCCCCCCCCCCCC(=O)OC[C@H](CSC(C)(C)[C@H](N)C(=O)N[C@@H](CO)C(=O)O)OC(=O)CCCCCCCCCCCCCCC` has an EC50 [1] greater than 1000 nM.
In the case of `CCCCCCCCCCCCCCCCCC(=O)OC[C@H](CSC[C@H](N)C(=O)N[C@@H](CO)C(=O)O)OC(=O)CCCCCCCCCCCCCCCCC`, the EC50 [1] is reported as 1.47 nM.
Molecule `CCCCCCCCCCCCCCCC(=O)OC[C@H](CSC(C)(C)[C@@H](N)C(=O)N[C@@H](CO)C(=O)OC)OC(=O)CCCCCCCCCCCCCCC` has an EC50 [1] greater than 1000 nM.
For `CCCCCCCCCCCCCCCC(=O)OCC(CSC[C@H](N)C(=O)N[C@@H](CO)C(=O)O)OC(=O)CCCCCCCCCCCCCCC` (mixture of isomers), the Activity [2] was “Active” and the Activity [3] was “Active”.
